ChEMBL document CHEMBL1165850, “Synthesis, biological evaluation and molecular docking of novel series of spiro [(2H,3H) quinazoline-2,1'- cyclohexan]-4(1H)-one derivatives as anti-inflammatory and analgesic agents” (Eur J Med Chem, 2010)

Assays:
[1] = system: Rattus norvegicus; assay: Antiinflammatory activity in rat assessed as reduction in carrageenan-induced paw edema at 9 mg/kg, ip administered 1 hr before carrageenan challenge measured after 1 hr; type: functional; parameters: unit not given here; conditions: route intraperitoneal
How it was run: (§1)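 Adult rats of either sex (150–200 g), randomly grouped. Compounds were dissolved in DMSO and given i.p. at 9 mg/kg; indomethacin was given at 10 mg/kg; controls received DMSO i.p. Dosing was 1 h before 100 ul of 1% carrageenan in saline injected subplantar into the right hind paw. Paw volume was measured by planimeter before and at 1, 2, 3 and 4 h. Values are mean ± S.E., analysed by one-way ANOVA with LSD.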

[2] = system: Rattus norvegicus; assay: Gastrointestinal toxicity in Wistar rat assessed as ulcerogenic effect at 9 mg/kg, po after 7 hrs; type: organism-based; parameters: dose 9 mg/kg, route oral; conditions: in vivo
How it was run: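 Male Wistar rats, 150–175 g, groups of 5, fasted 48 h, then given 9 mg/kg orally as an aqueous suspension (10 mL/kg). Killed 7 h later. Stomachs were opened along the greater curvature and inspected for irritation, scored as number of ulcers, ulcer severity and number of rats with ulcers per 5. Ethanol control, indomethacin reference. Reported as mean ± S.E.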

[3] = system: Rattus norvegicus; assay: Antiinflammatory activity in rat assessed as reduction in carrageenan-induced paw edema at 9 mg/kg, ip administered 1 hr before carrageenan challenge measured after 2 hrs; type: functional; parameters: unit not given here; conditions: route intraperitoneal; how it was run: as §1
[4] = system: Mus musculus; assay: Analgesic activity in mouse assessed as reaction time administered 1 hr before test measured after 1 hr by hot plate test; type: functional
How it was run: (§2)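 Hot-plate test in adult mice (20–25 g), plate at 52 °C (±0.1 °C). Vehicle, compounds or tramadol (20 mg/Kg b wt) were given 60 min before testing. Latency to lick a hind paw or jump was recorded before dosing and at 1 and 2 h after. Values are mean ± S.E. of six animals per group, with Dunnett's test against control.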

[5] = system: Rattus norvegicus; assay: Antiinflammatory activity in rat assessed as reduction in carrageenan-induced paw edema at 9 mg/kg, ip administered 1 hr before carrageenan challenge measured after 3 hrs; type: functional; parameters: unit not given here; conditions: route intraperitoneal; how it was run: as §1
[6] = system: Mus musculus; assay: Analgesic activity in mouse assessed as reaction time administered 1 hr before test measured after 2 hrs by hot plate test; type: functional; how it was run: as §2
[7] = system: Mus musculus; assay: Analgesic activity in mouse assessed as reaction time at 20 mg/kg administered 1 hr before test measured after 1 hr by hot plate test; type: functional; how it was run: as §2
[8] = system: Mus musculus; assay: Analgesic activity in mouse assessed as reaction time at 20 mg/kg administered 1 hr before test measured after 2 hrs by hot plate test; type: functional; how it was run: as §2

Row | SMILES | Activity [1] | UI [2] | Activity [3] | Time [4] [s] | Activity [5] | Time [6] [s] | Time [7] [s] | Time [8] [s]
1 | CN(C)c1ccc(C2CC(c3ccc(N4C(=O)c5ccccc5NC45CCCCC5)cc3)=NN2c2ccccc2)cc1 (centres undefined) | 57.9 | 10.4 | 65.4 | 15 | 66.4 | 20.5 | – | –
2 | O=C1c2ccccc2NC2(CCCCC2)N1c1ccc(C2=NN(c3ccccc3)C(c3ccco3)C2)cc1 (centres undefined) | 52.2 | – | 79.1 | 9.2 | 82.5 | 10.9 | – | –
3 | CCOC(=O)c1ccc(N2C(=O)c3ccccc3NC23CCCCC3)cc1 | 44.2 | – | 59.6 | 12 | 67.8 | 14.6 | – | –
4 | COc1ccc(/C=N/NC(=O)c2ccc(N3C(=O)c4ccccc4NC34CCCCC4)cc2)cc1 | 72.4 | – | 88 | 13.3 | 88.7 | 16.9 | – | –
5 | O=C(NN1C(=O)CN(C2CCCCC2)C1=S)c1ccc(N2C(=O)c3ccccc3NC23CCCCC3)cc1 | 54.9 | – | 66.7 | 8.9 | 77.2 | 13 | – | –
6 | NNC(=O)c1ccc(N2C(=O)c3ccccc3NC23CCCCC3)cc1 | 57.5 | – | 85.7 | 9.4 | 82.1 | 17 | – | –
7 | NS(=O)(=O)c1ccc(N2C(=O)c3ccccc3NC23CCCCC3)cc1 | 57.7 | – | 78.9 | 9.5 | 87.7 | 17.5 | – | –
8 | O=C1c2ccccc2NC2(CCCCC2)N1c1ccc(S(=O)(=O)Nc2ncccn2)cc1 | 60.4 | 0.6 | 74.1 | 19.8 | 80.1 | 21.6 | – | –
9 | CCC(=S)NS(=O)(=O)c1ccc(N2C(=O)c3ccccc3NC23CCCCC3)cc1 | 67.5 | – | 83.4 | 11 | 88.6 | 19.1 | – | –
10 | N#Cc1c(-c2ccc(F)cc2)cc(-c2ccc(N3C(=O)c4ccccc4NC34CCCCC4)cc2)[nH]c1=O | 85.4 | – | 74.6 | 11.8 | 88 | 13.5 | – | –
11 | N#Cc1c(-c2ccccc2O)cc(-c2ccc(N3C(=O)c4ccccc4NC34CCCCC4)cc2)[nH]c1=O | 49.4 | 0 | 71.8 | 24.9 | 76.4 | 19.4 | – | –
12 | O=C(NN1C(=O)CSC1c1cccs1)c1ccc(N2C(=O)c3ccccc3NC23CCCCC3)cc1 (centres undefined) | 56.2 | 0.4 | 65.1 | 21 | 55.9 | 18.4 | – | –
13 | O=C(NNC(=S)NC1CCCCC1)c1ccc(N2C(=O)c3ccccc3NC23CCCCC3)cc1 | 65.1 | – | 82.1 | 9.3 | 83.9 | 17.2 | – | –
14 | N#Cc1c(-c2ccccc2O)cc(-c2ccc(N3C(=O)c4ccccc4NC34CCCCC4)cc2)[nH]c1=N | 61 | 2 | 66.6 | 14.6 | 68.6 | 18.4 | – | –
15 | O=C(/C=C/c1ccco1)c1ccc(N2C(=O)c3ccccc3NC23CCCCC3)cc1 | 60.4 | – | 93.8 | 9.6 | 94.8 | 17.1 | – | –
16 | O=C(NN1C(=O)CC(=O)N(C2CCCCC2)C1=S)c1ccc(N2C(=O)c3ccccc3NC23CCCCC3)cc1 | 61.7 | – | 79.3 | 9.4 | 85.1 | 17.1 | – | –
17 | CC(=O)N1N=C(c2ccc(N3C(=O)c4ccccc4NC34CCCCC4)cc2)CC1c1ccco1 (centres undefined) | 49.9 | – | 88.7 | 9.5 | 83.5 | 17 | – | –
18 | N#Cc1c(-c2ccc(F)cc2)cc(-c2ccc(N3C(=O)c4ccccc4NC34CCCCC4)cc2)[nH]c1=N | 66.4 | 3.2 | 78.2 | 24.1 | 81.3 | 17.8 | – | –
19 | CC(=O)c1ccc(N2C(=O)c3ccccc3NC23CCCCC3)cc1 | 54.6 | – | 80.9 | 9.1 | 81.5 | 17 | – | –
20 | COc1ccc2c(c1)c(CC(=O)O)c(C)n2C(=O)c1ccc(Cl)cc1 [INDOMETHACIN] | – | 9.8 | – | – | – | – | – | –
21 | COc1cccc(C2(O)CCCCC2CN(C)C)c1 (centres undefined) [TRAMADOL] | – | – | – | – | – | – | 17.6 | 18.2
